# Results from ChEMBL document CHEMBL3286372, “Design, synthesis and structure-activity relationship of novel semi-synthetic flavonoids as antiproliferative agents” (2014).
# Legend:
# [1] = Growth inhibition of human NCI-ADR-RES cells at 10 uM after 48 hrs by sulforhodamine B assay relative to control; format: functional; details: read-out: GI
# Method in brief: (§1)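 NCI-60 primary screen at a single 10 µM dose. Continuous 48 h exposure, with growth or viability estimated by sulforhodamine B protein staining. Reported as percent growth inhibition of treated cells relative to untreated growth.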
# [2] = Growth inhibition of human NCI60 cells after 48 hrs by coulter counting analysis; format: functional; details: NCI60, 48 h
# Method in brief: (§2)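 Five-dose screen (0.01-100 µM, DMSO-solubilized, under 1% DMSO final), cells in RPMI 1640 + 10% FBS at 6×10^4 cells/ml, duplicate wells, 37 °C, 5% CO2, 48 h. Cells then diluted tenfold in saline and counted by Coulter counter with dilution correction. Controls held buffer/saline/DMSO at matching dilutions. GI50 derived from log concentration-percent growth inhibition curves.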
# SN12C = assay: Growth inhibition of human SN12C cells after 48 hrs by coulter counting analysis; format: functional
# Method in brief: (§3)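 Five-dose NCI-60 follow-up, 0.01–100 µM, made from DMSO stock in buffered saline (final DMSO <1%), in duplicate wells. Cells in RPMI 1640 with 10% FBS at 6×10^4 cells/ml, 37 °C, 5% CO2, 48 h. Cells diluted tenfold in saline, Coulter-counted and corrected for dilution. GI50, TGI and LC50 taken from log concentration–percent growth curves.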
# [3] = molecular target: Cyclin-dependent kinase 4/cyclin D1 (Homo sapiens) (UniProt P11802+P24385); assay: Inhibition of CDK4/Cyclin D1 (unknown origin) at 20 uM after 30 mins by scintillation counting analysis relative to control; format: protein-complex assay
# Method in brief: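 Recombinant kinases, cloned, expressed and purified in-house. Radiometric ³³P-ATP assay with kinase at ~10-50 nM final and 1-5 µg peptide or protein substrate. Compound at 20 µM final, in duplicate. Reaction started by adding ATP, run 30 min at ambient temperature, then spotted on P81 phosphocellulose. Plates washed in 1% phosphoric acid and counted by scintillation. No-substrate blank subtracted. Result is mean % activity change versus DMSO control.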
# [4] = Growth inhibition of human SF539 cells after 48 hrs by coulter counting analysis; format: functional; details: SF-539, 48 h; method in brief: as §3
# [5] = Growth inhibition of human SF295 cells after 48 hrs by coulter counting analysis; format: functional; details: SF-295, 48 h; method in brief: as §3
# HT-29 = assay: Growth inhibition of human HT-29 cells after 48 hrs by coulter counting analysis; format: functional; details: HT-29, 48 h
# Method in brief: (§4)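 NCI five-dose screen at 0.01-100 µM, diluted from DMSO stocks in buffered saline (final DMSO <1%). Cells at 6×10^4 cells/ml in RPMI 1640 with 10% FBS, in duplicate wells, at 37 °C under 5% CO2 for 48 h. Cells diluted tenfold in saline and Coulter-counted. GI50, TGI and LC50 taken from log concentration-growth inhibition curves.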
# [6] = Growth inhibition of human LOXIMVI cells after 48 hrs by coulter counting analysis; format: functional; details: LOX IMVI; method in brief: as §4
# PC-3 = assay: Growth inhibition of human PC3 cells after 48 hrs by coulter counting analysis; format: functional; details: PC-3, 48 h; method in brief: as §3
# HCT-116 = assay: Growth inhibition of human HCT116 cells after 48 hrs by coulter counting analysis; format: functional; details: HCT-116, 48 h; method in brief: as §4
# [7] = Growth inhibition of human NCI-ADR-RES cells after 48 hrs by coulter counting analysis; format: functional; method in brief: as §3
# NCI-H23 = assay: Growth inhibition of human NCI-H23 cells after 48 hrs by coulter counting analysis; format: functional; details: NCI-H23, 48 h; method in brief: as §3
# DU-145 [8] = assay: Growth inhibition of human DU145 cells at 10 uM after 48 hrs by sulforhodamine B assay relative to control; format: functional; details: DU-145, 48 h, read-out: GI
# Method in brief: (§5)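 NCI-60 primary screen at a single dose of 10 µM with 48 h continuous exposure. Growth or viability read by sulforhodamine B protein staining and expressed as percent growth inhibition versus untreated cells.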
# SNB-75 = assay: Growth inhibition of human SNB75 cells at 10 uM after 48 hrs by sulforhodamine B assay relative to control; format: functional; details: SNB-75, 48 h, read-out: GI; method in brief: as §1
# MDA-MB-468 = assay: Growth inhibition of human MDA-MB-468 cells after 48 hrs by coulter counting analysis; format: functional; details: MDA-MB-468, 48 h; method in brief: as §3
# [9] = Growth inhibition of human OVCAR8 cells at 10 uM after 48 hrs by sulforhodamine B assay relative to control; format: functional; details: OVCAR-8, 48 h, read-out: GI; method in brief: as §1
# MCF7 = assay: Growth inhibition of human MCF7 cells at 10 uM after 48 hrs by sulforhodamine B assay relative to control; format: functional; details: MCF7, 48 h, read-out: GI; method in brief: as §5
# [10] = Growth inhibition of human HCC2998 cells after 48 hrs by coulter counting analysis; format: functional; details: HCC 2998, 48 h; method in brief: as §4
# SK-MEL-5 = assay: Growth inhibition of human SK-MEL-5 cells after 48 hrs by coulter counting analysis; format: functional; details: SK-MEL-5, 48 h; method in brief: as §3
# IGROV-1 = assay: Growth inhibition of human IGROV1 cells after 48 hrs by coulter counting analysis; format: functional; details: IGROV-1, 48 h; method in brief: as §4
# [11] = Growth inhibition of human HCT15 cells after 48 hrs by coulter counting analysis; format: functional; details: HCT-15, 48 h; method in brief: as §4
# MDA-MB-231 = assay: Growth inhibition of human MDA-MB-231 cells after 48 hrs by coulter counting analysis; format: functional; details: MDA-MB-231, 48 h; method in brief: as §4
# NCI-H460 = assay: Growth inhibition of human NCI-H460 cells at 10 uM after 48 hrs by sulforhodamine B assay relative to control; format: functional; details: NCI-H460, 48 h, read-out: GI; method in brief: as §1
# HOP-62 = assay: Growth inhibition of human HOP62 cells after 48 hrs by coulter counting analysis; format: functional; details: HOP-62, 48 h; method in brief: as §4
# 786-0 = assay: Growth inhibition of human 786-0 cells after 48 hrs by coulter counting analysis; format: functional; details: 786-0, 48 h; method in brief: as §4
# NCI-H322M = assay: Growth inhibition of human NCI-H322M cells after 48 hrs by coulter counting analysis; format: functional; method in brief: as §3
# [12] = Growth inhibition of human Hs 578T cells after 48 hrs by coulter counting analysis; format: functional; method in brief: as §4
# [13] = Growth inhibition of human OVCAR5 cells after 48 hrs by coulter counting analysis; format: functional; details: OVCAR-5, 48 h; method in brief: as §3
# DU-145 [14] = assay: Growth inhibition of human DU145 cells after 48 hrs by coulter counting analysis; format: functional; details: DU-145, 48 h; method in brief: as §4
# HL-60(TB) = assay: Growth inhibition of human HL-60(TB) cells after 48 hrs by coulter counting analysis; format: functional; details: HL-60, 48 h; method in brief: as §2
# [15] = Growth inhibition of human UO31 cells at 10 uM after 48 hrs by sulforhodamine B assay relative to control; format: functional; details: UO-31, 48 h, read-out: GI
# Method in brief: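 NCI-60 primary single-dose screen at 10 µM with continuous 48 h exposure. Cell viability/growth read by sulforhodamine B protein staining. Reported as percent growth inhibition relative to untreated cells.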
# [16] = Growth inhibition of human MOLT4 cells at 10 uM after 48 hrs by sulforhodamine B assay relative to control; format: functional; details: MOLT-4, 48 h, read-out: GI; method in brief: as §1
# [17] = read-out: LC50 (the source's name)
SMILES,inhibition of growth at 10 µM [1] [%],LC50 [2] [µM],TGI [2] [µM],GI50 (SN12C) [µM],inhibition [3] [%],GI50 [5] [µM],GI50 (HT-29) [µM],GI50 (PC-3) [µM],GI50 (HCT-116) [µM],GI50 [7] [µM],GI50 (NCI-H23) [µM],inhibition of growth at 10 µM (DU-145 [8]) [%],inhibition of growth at 10 µM (SNB-75) [%],GI50 (MDA-MB-468) [µM],inhibition of growth at 10 µM [9] [%],GI50 [10] [µM],GI50 (SK-MEL-5) [µM],GI50 (IGROV-1) [µM],GI50 [11] [µM],GI50 (MDA-MB-231) [µM],further results
C=CCc1c2c(c(OC)c3ccoc13)C(=O)/C(=C/c1ccccc1OC)O2,65,100,58.9,4.85,9,3.67,3.98,5.25,3.29,2.82,2.88,65,64,2.46,61,2.85,3.91,5.27,3.6,4.59,GI50 [4]: 5.45 µM; GI50 [6]: 3.13 µM; inhibition of growth at 10 µM (MCF7): 67%; inhibition of growth at 10 µM (NCI-H460): 69%; GI50 (HOP-62): 4.98 µM; GI50 (786-0): 6.29 µM; GI50 (NCI-H322M): 5.93 µM; GI50 [12]: 5.29 µM; GI50 [13]: 3.57 µM; GI50 (DU-145 [14]): 3.19 µM
COc1c2occc2c(OC)c2c(=O)c(CN3CCOCC3)c(/C=C/c3ccc(N(C)C)cc3)oc12,87,60.2,5.24,2.45,12,1.82,2.2,1.69,2.11,2.63,2.56,93,99,1.76,80,2.62,1.09,1.79,2.25,2.22,CC50 (HT-29; [17]): 6.68 µM; GI50 (HL-60(TB)): 1.55 µM; LC50 (HL-60(TB)): 9.7 µM; CC50 (SK-MEL-5; [17]): 4.99 µM; inhibition of growth at 10 µM [15]: 63%; inhibition of growth at 10 µM [16]: 88%; GI50 (HOP-62): 2.33 µM; GI50 (786-0): 1.93 µM; GI50 (NCI-H322M): 1.65 µM; GI50 [13]: 2.59 µM; GI50 (DU-145 [14]): 1.67 µM
